Publication PMC3037477 (Investigational New Drugs, 2009)

Columns and labels:
[1] = HPLC analysis of extracellular cleavage of prodrugs to nucleosides in the medium; assay type: in vitro ADME; settings: after 24 h incubation with 100 µM prodrug
Method in brief: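 Cells were exposed to prodrug for 24 h. Medium above the cells was sampled after centrifugation, deproteinized with TCA and neutralized, then analysed by HPLC-UV for parent drug, FdUrd and ETC. Means of 3–5 independent experiments ± SEM.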

[2] = In vivo toxicity in HT-29 xenograft mice; parameters: species or system NMRI:nu/nu female mice; settings: i.v. and oral treatment
[3] = test system: HT-29 xenograft; experiment: In vivo antitumor effect in human HT-29 xenograft model; parameters: species or system NMRI:nu/nu female mice; settings: or., 40 mg/kg/inj
Method in brief: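 5-FU-resistant human HT-29 colon carcinoma cells were implanted subcutaneously in female nude mice. Dosing began at palpable tumour size on a q4dx3 schedule. Tumour volumes of treated mice (T) were compared with PBS-treated controls (C). Animals were killed once tumours exceeded 1 cm3.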

[4] = LC-MS/MS detection of ETC and ETC-nucleotides in tumor and liver tissue; assay type: in vivo, NMRI:nu/nu female mice; settings: 2 h after administration
Method in brief: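 Subcutaneous HT-29 xenografts were grown in female NMRI nude mice. Tumour and liver were taken 2 h after prodrug administration. ETC and its nucleotides were quantified by LC-MS/MS in MRM mode (transition 268.2/112.2).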

[5] = target: thymidylate synthase (TS) in intact FM3A/0 cells (Mus musculus, UniProt P07607); experiment: TS in situ activity assay; assay type: cell-based, murine; settings: 24 h exposure to 0.5 µM
Chain of thymidylate synthase (TS) in intact FM3A/0 cells (P07607 whole entry): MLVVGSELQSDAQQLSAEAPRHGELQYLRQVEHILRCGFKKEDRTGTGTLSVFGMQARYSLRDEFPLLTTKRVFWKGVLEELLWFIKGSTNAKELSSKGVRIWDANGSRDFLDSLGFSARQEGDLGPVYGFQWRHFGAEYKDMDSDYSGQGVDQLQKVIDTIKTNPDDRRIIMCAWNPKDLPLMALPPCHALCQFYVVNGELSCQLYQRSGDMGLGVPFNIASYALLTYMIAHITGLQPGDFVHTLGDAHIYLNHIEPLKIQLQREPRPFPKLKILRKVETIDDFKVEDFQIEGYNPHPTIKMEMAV

C#C[C@@]1(O)[C@@H](COP(=O)(O)OC[C@H]2O[C@@H](n3cc(F)c(=O)[nH]c3=O)C[C@@H]2O)O[C@@H](n2ccc(N)nc2=O)[C@@H]1O [ETC-FdUrd, 3′-C-Ethynylcytidylyl-(5′➔5′)-5-fluoro-2′-deoxyuridine]
parent drug still present in the medium [1]: More than 60% | haematological side effects [2]: did not result in any haematological side effects | Evaluation (in vivo activity) [3]: orally active | ETC and ETC-nucleotide accumulation in liver tissue [4]: accumulated in the liver tissue | ETC-nucleoside and ETC-nucleotide accumulation in tumor tissue ([4]; HT-29 xenograft): accumulated to a high extent in the tumor tissue

O=c1[nH]c(=O)n([C@H]2C[C@H](O)[C@@H](CO)O2)cc1F [FdUrd, 5-fluoro-2′-deoxyuridine]
inhibition of thymidylate synthase (TS) in situ [5]: inhibited almost completely
